Results on one compound are retold here after ChEMBL document CHEMBL1122299, “Potential cerebral perfusion agents: synthesis and evaluation of a radioiodinated vinylalkylbarbituric acid analogue” (J Med Chem, 1983).

Data set [1] concerns Rattus norvegicus. Description: Distribution of radioactivity in blood of rats at 1 day after an intravenous injection; Value expressed as mean % injected dose, Range- 0.03-0.03. It counts as ADME, organism-based. As to conditions: in vivo, 24 h. Put shortly:
(§1)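 Female Fischer 344 rats (10–12 wk, 170–200 g; food and water ad libitum) under ether received 7.95 μCi 125I-labeled agent (sp act ~155 mCi/mmol) in pH 7.4 phosphate buffer, filtered, via lateral tail vein. Four rats per time point (2 min–1 day). Killed by cervical fracture under ether; organs excised, saline-rinsed, blotted, weighed, gamma-counted; mean % injected dose/g with range.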

The test system of data set [2] is Rattus norvegicus. Description: Distribution of radioactivity in blood of rats at 1 hr after an intravenous injection; Value expressed as mean % injected dose, Range-0.9-1.03. As to conditions: in vivo. It counts as ADME, organism-based. Put shortly:
as §1

Data set [3] deals with Rattus norvegicus. Description: Distribution of radioactivity in blood of rats at 2 mins after an intravenous injection; Value expressed as mean % injected dose, Range = 0.88-1.15. It counts as ADME, organism-based. As to conditions: in vivo. The essentials:
as §1

Data set [4] deals with Rattus norvegicus. The experiment in a line: Distribution of radioactivity in blood of rats at 2 hr after an intravenous injection; Value expressed as mean % injected dose, Range = 0.71-0.87. It counts as ADME, organism-based. To be noted: in vivo. The essentials: as §1
The test system of data set [5] is Rattus norvegicus. The experiment in a line: Distribution of radioactivity in lung tissue of rats at 30 mins after an intravenous injection; Value expressed as mean % injected dose, Range- 0.65-0.87. It counts as ADME, organism-based. To be noted: in vivo, 0.5 h. Put shortly:
as §1

For data set [6], the system named is Rattus norvegicus. Description: Distribution of radioactivity in lung tissue of rats at 4 hr after an intravenous injection; Value expressed as mean % injected dose, Range- 0.28-0.31. Type of data set: ADME, organism-based. To be noted: in vivo. The essentials:
as §1

Data set [7] deals with Rattus norvegicus. The experiment in a line: Distribution of radioactivity in lung tissue of rats at 5 mins after an intravenous injection; Value expressed as mean % injected dose, Range- 0.98-1.22. It counts as ADME, organism-based. To be noted: in vivo. Put shortly: as §1
Data set [8] has as its system Rattus norvegicus. The experiment in a line: Distribution of radioactivity in thyroid tissue of rats at 1 day after an intravenous injection; Value expressed as mean % injected dose, Range- 406-499. It counts as ADME, organism-based, Thyroid gland. To be noted: in vivo, 24 h. The essentials:
as §1

Data set [9] concerns Rattus norvegicus. The experiment in a line: Distribution of radioactivity in thyroid tissue of rats at 2 mins after an intravenous injection; Value expressed as mean % injected dose, Range- 6.65-8.0.8. Type of data set: ADME, organism-based, Thyroid gland. As to conditions: in vivo. Put shortly: as §1
Data set [10] relates to Rattus norvegicus. The experiment in a line: Distribution of radioactivity in thyroid tissue of rats at 2 hr after an intravenous injection; Value expressed as mean % injected dose, Range- 92-159. Type of data set: ADME, organism-based, Thyroid gland. To be noted: in vivo. The essentials: as §1
The subject of data set [11] is Rattus norvegicus. Description: Distribution of radioactivity in thyroid tissue of rats at 30 mins after an intravenous injection; Value expressed as mean % injected dose, Range- 18.74-30.84. To be noted: in vivo, 0.5 h. Type of data set: ADME, organism-based, Thyroid gland. Put shortly:
as §1

The subject of data set [12] is Rattus norvegicus. Description: Distribution of radioactivity in thyroid tissue of rats at 4 hr after an intravenous injection; Value expressed as mean % injected dose, Range- 156-207. It counts as ADME, organism-based, Thyroid gland. To be noted: in vivo. Put shortly: as §1
Data set [13] relates to Rattus norvegicus. The experiment in a line: Ratio between the distribution of radioactivity of brain to that of blood tissue of rats at 1 day after an intravenous administration. Type of data set: ADME, organism-based. To be noted: 24 h. The essentials: (§2)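 Same rats (four per time point, 2 min–1 day) after a 7.95 μCi tail-vein dose of 125I-labeled agent in pH 7.4 phosphate buffer. Brain and blood were excised, weighed and gamma-counted as % injected dose/g. The ratio compares brain to blood radioactivity and is reported as a mean.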

Data set [14] relates to Rattus norvegicus. The experiment in a line: Ratio between the distribution of radioactivity of brain to that of blood tissue of rats at 1 hr after an intravenous administration. Type of data set: ADME, organism-based. The essentials:
as §2

In data set [15] the test system is Rattus norvegicus. Description: Ratio between the distribution of radioactivity of brain to that of blood tissue of rats at 2 hr after an intravenous administration. It counts as ADME, organism-based. The essentials: as §2
In data set [16] the test system is Rattus norvegicus. The experiment in a line: Ratio between the distribution of radioactivity of brain to that of blood tissue of rats at 2 min after an intravenous administration. It counts as ADME, organism-based. The essentials: as §2
The test system of data set [17] is Rattus norvegicus. Description: Ratio between the distribution of radioactivity of brain to that of blood tissue of rats at 30 min after an intravenous administration. It counts as ADME, organism-based. As to conditions: 0.5 h. Put shortly:
as §2

The test system of data set [18] is Rattus norvegicus. The experiment in a line: Ratio between the distribution of radioactivity of brain to that of blood tissue of rats at 4 hr after an intravenous administration. Type of data set: ADME, organism-based. The essentials:
as §2

Data set [19] has as its system Rattus norvegicus. Description: Ratio between the distribution of radioactivity of brain to that of blood tissue of rats at 5 min after an intravenous administration. It counts as ADME, organism-based. Put shortly:
as §2

For data set [20], the system named is Rattus norvegicus. The experiment in a line: Distribution of radioactivity in thyroid tissue of rats at 5 mins after an intravenous injection; Value expressed as mean % injected dose, Range- 6.19-7.22. To be noted: in vivo. It counts as ADME, organism-based, Thyroid gland. The essentials:
as §1

Data set [21] has as its system Rattus norvegicus. The experiment in a line: Distribution of radioactivity in heart tissue of rats at 4 hr after an intravenous injection; Value expressed as mean % injected dose, Range- 0.16-0.2. Type of data set: ADME, organism-based. As to conditions: in vivo. The essentials: as §1
Data set [22] has as its system Rattus norvegicus. Description: Distribution of radioactivity in heart tissue of rats at 5 mins after an intravenous injection; Value expressed as mean % injected dose, Range- 1.13-1.29. To be noted: in vivo. It counts as ADME, organism-based. The essentials: as §1
In data set [23] the test system is Rattus norvegicus. The experiment in a line: Distribution of radioactivity in liver tissue of rats at 1 day after an intravenous injection; Value expressed as mean % injected dose, Range- 0.02-0.02. Type of data set: ADME, organism-based. To be noted: in vivo, 24 h. Put shortly: as §1
For data set [24], the system named is Rattus norvegicus. Description: Distribution of radioactivity in liver tissue of rats at 1 hr after an intravenous injection; Value expressed as mean % injected dose, Range- 0.71-0.93. Type of data set: ADME, organism-based. To be noted: in vivo. The essentials: as §1

`CCC1(CCC/C=C/I)C(=O)NC(=O)NC1=O`: the Activity worked out at 0.03 in data set [1]; 0.97 in [2]; 1 in data set [3]; 0.76 in [4]; 0.79 in data set [5]; 0.29 in [6]. The Activity in data set [7] came to 1.08; in data set [8] it was 434; in data set [9], 7.64; in data set [10] it was 130; in [11] it was 26.16; in data set [12], 178. The Activity in [20] turned out to be 6.84; in data set [21] it was 0.18; in data set [22] it was 1.23; in [23], 0.02; in data set [24] it was 0.82. The Ratio in data set [13] is reported as 0.26; in data set [14], 0.2; in [15], 0.14; in [16] it was 0.83; in data set [17] it was 0.36; in data set [18] it was 0.07. The Ratio in data set [19] is 0.91.
